Measured values taken from ChEMBL document CHEMBL1150813, “Triterpene saponins from Vietnamese ginseng (Panax vietnamensis) and their hepatocytoprotective activity” (J Nat Prod, 2001).

Legend:
Format in all cases: functional
Hepatocyte [1] = assay: Hepatoprotective activity against D-galactosamine/TNFalpha-induced cell death in mouse hepatocytes assessed cell survival rate at 50 uM administered before 30 mins of TNFalpha challenge measured after 18 hrs by MTT assay
How it was run: (§1)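 Primary mouse hepatocytes, isolated by collagenase perfusion, were cultured in William's E medium with 10% calf serum, dexamethasone and insulin at 1.5×10^4 cells/well. TNF-α (100 ng/mL) was added 30 min later. Viability was read by MTT after 18 h. Values are mean ± SD, n = 4 (normal and control n = 8), with Student's t-test versus control.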

Hepatocyte [2] = assay: Hepatoprotective activity in mouse hepatocytes assessed protection against D-galactosamine/TNFalpha-induced cell death at 100 uM administered before 30 mins of TNFalpha challenge measured after 18 hrs; how it was run: as §1
Hepatocyte [3] = assay: Hepatoprotective activity in mouse hepatocytes assessed protection against D-galactosamine/TNFalpha-induced cell death at 200 uM administered before 30 mins of TNFalpha challenge measured after 18 hrs; how it was run: as §1
Hepatocyte [4] = assay: Hepatoprotective activity in mouse hepatocytes assessed protection against D-galactosamine/TNFalpha-induced cell death at 50 uM administered before 30 mins of TNFalpha challenge measured after 18 hrs; how it was run: as §1
Hepatocyte [5] = assay: Hepatoprotective activity in mouse hepatocytes assessed inhibition of D-galactosamine/TNFalpha-induced cell death dosed administered before 30 mins of TNFalpha challenge measured after 18 hrs; how it was run: as §1
Hepatocyte [6] = assay: Hepatoprotective activity in mouse hepatocytes assessed inhibition of D-galactosamine/TNFalpha-induced cell death at 100 uM administered before 30 mins of TNFalpha challenge measured after 18 hrs; how it was run: as §1
Hepatocyte [7] = assay: Hepatoprotective activity in mouse hepatocytes assessed inhibition of D-galactosamine/TNFalpha-induced cell death at 200 uM administered before 30 mins of TNFalpha challenge measured after 18 hrs; how it was run: as §1
Hepatocyte [8] = assay: Hepatoprotective activity in mouse hepatocytes assessed inhibition of D-galactosamine/TNFalpha-induced cell death at 50 uM administered before 30 mins of TNFalpha challenge measured after 18 hrs; how it was run: as §1
Hepatocyte [9] = assay: Hepatoprotective activity against D-galactosamine/TNFalpha-induced cell death in mouse hepatocytes assessed cell survival rate at 100 uM administered before 30 mins of TNFalpha challenge measured after 18 hrs by MTT assay; how it was run: as §1
Hepatocyte [10] = assay: Hepatoprotective activity against D-galactosamine/TNFalpha-induced cell death in mouse hepatocytes assessed cell survival rate at 200 uM administered before 30 mins of TNFalpha challenge measured after 18 hrs by MTT assay; how it was run: as §1

SMILES | Survival (Hepatocyte [1]) [%] | Activity (Hepatocyte [2]) [%] | Activity (Hepatocyte [3]) [%] | Activity (Hepatocyte [4]) [%] | IC50 (Hepatocyte [5]) [µM] | inhibition (INH) (Hepatocyte [6]) [%] | inhibition (INH) (Hepatocyte [7]) [%] | inhibition (INH) (Hepatocyte [8]) [%] | Survival (Hepatocyte [9]) [%] | Survival (Hepatocyte [10]) [%]
CC(=O)OC[C@H]1O[C@@H](O[C@H]2C[C@]3(C)[C@H](C[C@@H](O)[C@@H]4[C@@H]([C@]5(C)CC[C@@H](C(C)(C)O)O5)CC[C@]43C)[C@@]3(C)CC[C@H](O)C(C)(C)[C@H]23)[C@H](O[C@@H]2OC[C@@H](O)[C@H](O)[C@H]2O)[C@@H](O)[C@@H]1O [GINSENOSIDE R2] | 43.2 | 31.1 | 61.3 | 19 | 63.2 | 72.9 | 143.8 | 44.7 | 51.7 | 72.9
CC(C)=CCC[C@](C)(O[C@@H]1O[C@H](CO)[C@@H](O)[C@H](O)[C@H]1O)[C@H]1CC[C@]2(C)[C@@H]1[C@H](O)C[C@@H]1[C@@]3(C)CC[C@H](O)C(C)(C)[C@@H]3[C@@H](O[C@@H]3O[C@H](CO)[C@@H](O)[C@H](O)[C@H]3O)C[C@]12C [GINSENOSIDE RG1] | 41.6 | 17.3 | 26.2 | 16.7 | 111 | 40.6 | 61.4 | 39.3 | 42 | 48.3
CC(C)=CC/C=C(\C)[C@H]1CC[C@]2(C)[C@@H]1[C@H](O)C[C@@H]1[C@@]3(C)CC[C@H](O)C(C)(C)[C@@H]3[C@@H](O[C@@H]3O[C@H](CO)[C@@H](O)[C@H](O)[C@H]3O)C[C@]12C [GINSENOSIDE RH4] | 34 | 24.8 | 35.1 | 8 | 97 | 50.6 | 67.1 | 13.7 | 45 | 50
CC(C)=CCC[C@](C)(O[C@@H]1O[C@H](CO[C@@H]2OC[C@H](O)[C@H](O)[C@H]2O)[C@@H](O)[C@H](O)[C@H]1O)[C@H]1CC[C@]2(C)[C@@H]1[C@H](O)C[C@@H]1[C@@]3(C)CC[C@H](O[C@@H]4O[C@H](CO)[C@@H](O)[C@H](O)[C@H]4O[C@@H]4O[C@H](CO)[C@@H](O)[C@H](O)[C@H]4O)C(C)(C)[C@@H]3CC[C@]12C [GINSENOSIDE RB2] | 36.7 | 21 | 43.3 | 7.6 | 105 | 48.8 | 100.8 | 22.1 | 44.7 | 60.3
CC1(C)[C@@H](O[C@H]2O[C@H](C(=O)O)[C@@H](O)[C@H](O)[C@H]2O[C@@H]2O[C@H](C(=O)O)[C@@H](O)[C@H](O)[C@H]2O)CC[C@]2(C)[C@H]3C(=O)C=C4[C@@H]5C[C@@](C)(C(=O)O)CC[C@]5(C)CC[C@@]4(C)[C@]3(C)CC[C@@H]12 [GLYCYRRHIZIN] | 33 | 4.8 | 8.7 | 1 | > 200 | 11.1 | 20.3 | 11 | 33.4 | 36.2
CC(C)(O)[C@@H]1CC[C@@](C)([C@H]2CC[C@]3(C)[C@@H]2[C@H](O)C[C@@H]2[C@@]4(C)CC[C@H](O)C(C)(C)[C@@H]4[C@@H](O)C[C@]23C)O1 [PROTOPANAXATRIOL OXIDE II] | 40.2 | 22.2 | 92.2 | 17.9 | 74 | 51.7 | 209.9 | 34.5 | 45.3 | 92.6
